Only some compounds are listed: those with a hit (about 2.4% of all), similar ones and a draw of the others.
S1P4 antag – human S1P4 receptor antagonism. inhibition, % at 4.98 µM. 220,000 compounds, 0.26% hits. AID 1510. O95977. S1P4-expressing cells, antagonist mode, reporter read-out; in the data active = inhibition above about 29%;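 note: 0% = wells stimulated with agonist and 100% = vehicle wells without agonist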
S1P4 agonist – activates the human S1P4 receptor; S1P4-expressing cell line, agonist reporter assay; activation, % at 4.98 µM; 220,000 compounds, 0.35% hits; AID 1509; in the data active = activation above about 11%;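 note: 0% = DMSO vehicle and 100% = reference agonist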
NPY2 pot ag – potentiates or activates human NPY-Y2 receptor. activation, % at 3.6 µM. 220,000 compounds, 0.45% hits. cells expressing NPY-Y2, potentiator/agonist read-out. AID 1359. P49146; in the data active = activation above about 27%;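 note: cells stimulated with NPY near EC25 plus isoproterenol at EC100; 0% = vehicle plus submaximal agonist and 100% = vehicle plus saturating agonist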
NPY-Y1 antag – NPY-Y1 (human) receptor antagonism; P25929; HEK293-CNG Y1 cells, membrane potential fluorescence; NPY at EC95, then isoproterenol; 200,000 compounds, 1% hits; AID 1040; inhibition, % at 3.6 µM;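 active = inhibition above the campaign mean inhibition of all tested compounds plus 3 SD, cut at about 20% in these data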;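 note: 0% = DMSO wells given NPY plus isoproterenol and 100% = isoproterenol alone without NPY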
Target sequence (P25929 whole entry, looked up): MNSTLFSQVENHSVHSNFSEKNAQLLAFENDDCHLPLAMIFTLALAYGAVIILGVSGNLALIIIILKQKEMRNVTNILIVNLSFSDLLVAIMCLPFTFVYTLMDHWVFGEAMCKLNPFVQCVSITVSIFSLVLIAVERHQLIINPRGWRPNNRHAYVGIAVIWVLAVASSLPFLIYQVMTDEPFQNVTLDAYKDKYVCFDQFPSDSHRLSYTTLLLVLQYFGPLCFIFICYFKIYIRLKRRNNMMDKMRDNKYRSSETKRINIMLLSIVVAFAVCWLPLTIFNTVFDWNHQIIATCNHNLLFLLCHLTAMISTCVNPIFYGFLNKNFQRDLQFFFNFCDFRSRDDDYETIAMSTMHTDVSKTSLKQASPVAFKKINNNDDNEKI
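System: HEK293 cells with Y1 receptor plus CNG channel / Probe or stimulus: NPY 25 nM then isoproterenol 1 µM plus Ro 20-1724 25 µM / Compound: one concentration, 3.6 µM, in 0.4% DMSO / Schedule: compound incubation 1 h at room temperature, readout 45 min post-stimulation / Measured by: membrane potential fluorescence / Read-out: % inhibition of NPY effect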
NPY-Y1 PAM-ag – potentiators or agonists of human neuropeptide Y receptor Y1 | P25929 | NPY-Y1 expressing cells, potentiator/agonist activation | activation, % at 3.6 µM | 220,000 compounds, 0.37% hits | AID 1304; in the data active = activation above about 33%, passing the limit was not always enough;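 note: cells stimulated with NPY at EC10 then isoproterenol at EC100; 0% = low agonist plus stimulus and 100% = saturating agonist plus stimulus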
NPY Y2 blocker – antagonists of human neuropeptide Y receptor Y2 | 140,000 compounds, 0.99% hits | inhibition, % at 2.7 µM | NPY-Y2 expressing cells, antagonist mode | AID 793 | P49146; in the data active = inhibition above about 17%;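 note: 0% = vehicle with agonist challenge and 100% = reference antagonist with challenge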
NPY1 antag ctr – counter-screen for NPY-Y2 antagonists: human NPY-Y1 antagonism; cell-based NPY-Y1 antagonism counterscreen; shares compounds with NPY Y2 blocker; AID 1256; inhibition, % at 3.6 µM; 710 compounds, 19% hits; in the data active = inhibition above about 20%;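 note: cells challenged with NPY then isoproterenol with cAMP sensed through a CNG channel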
NPY-Y2 ant conf – human NPY-Y2 antagonism, confirmation; inhibition, % at 2.8 µM; shares compounds with NPY Y2 blocker; HEK293 NPY-Y2 CNG channel, membrane potential fluorescence; 710 compounds, 32% hits;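 active = mean inhibition of triplicate wells above the hit cutoff set in the primary screen, cut at about 17% in these data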;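 note: 0% = DMSO with NPY challenge and 100% = BIIE0246 high control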
Numbers without * were called inactive.

For CN1CCN(c2ccc([N+](=O)[O-])c3cccnc23)CC1 the results were S1P4 antag -20.4, S1P4 agonist -1.4, NPY2 pot ag -10.7, NPY-Y1 antag 2.8, NPY-Y1 PAM-ag -22.2 and NPY Y2 blocker 3.7.
For C[C@@H]1O[C@@H](O[C@H]2C[C@@H](O)[C@]3(CO)[C@H]4[C@H](O)C[C@]5(C)[C@@H](C6COC(=O)C6)CC[C@]5(O)[C@@H]4CC[C@]3(O)C2)[C@H](O)[C@H](O)[C@H]1O (some centres undefined) the results were S1P4 antag 28.7, S1P4 agonist -0.5, NPY2 pot ag -35.1, NPY-Y1 antag 45.9*, NPY-Y1 PAM-ag -93.1 and NPY Y2 blocker 23.7*.
For NC1=NC(c2cccnc2)n2c(nc3ccccc32)N1 (centres undefined) the results were S1P4 antag 5.5, S1P4 agonist 0.4, NPY2 pot ag -12.4 and NPY-Y1 PAM-ag 6.4.
`O=[N+]([O-])c1ccc(N2CCNCC2)c2ncccc12` gave S1P4 antag -4.5, S1P4 agonist 1.6, NPY2 pot ag 46.5*, NPY-Y1 antag -7.8, NPY-Y1 PAM-ag 74.1* and NPY Y2 blocker 0.3.
`Cc1ccc(N)c(C(=O)c2ccccc2)c1` gave S1P4 antag -7.3, S1P4 agonist 1.3, NPY2 pot ag 103.5*, NPY-Y1 antag -9.1, NPY-Y1 PAM-ag 97.8* and NPY Y2 blocker 2.8.
Screening CC(C)OCCCNC(=O)c1c(N)n(CC2CCCO2)c2nc3ccccc3nc12 (centres undefined) returned S1P4 antag -13.9, S1P4 agonist 1.7, NPY2 pot ag -0.2, NPY-Y1 antag 25.1*, NPY-Y1 PAM-ag 5.0 and NPY Y2 blocker 22.8*.
`CCCC[N+]12CCC(CC1)C(=C(c1ccccc1)c1ccccc1)C2` gave S1P4 antag -23.2, S1P4 agonist -0.3, NPY2 pot ag -8.6, NPY-Y1 antag 18.2, NPY-Y1 PAM-ag -8.5, NPY Y2 blocker 23.2*, NPY1 antag ctr 12.2 and NPY-Y2 ant conf 10.9.
For CN1CCN(Cc2cc(C(C)(C)C)c(O)c(C(C)(C)C)c2)CC1 the results were S1P4 antag 10.5, S1P4 agonist 0.4, NPY2 pot ag 50.5*, NPY-Y1 antag -0.4, NPY-Y1 PAM-ag 77.4* and NPY Y2 blocker 6.1.
Screening CCC[N+]12CCC(CC1)C(=C(c1ccccc1)c1ccccc1)C2 returned S1P4 antag -5.9, S1P4 agonist -0.8, NPY2 pot ag 1.8, NPY-Y1 antag 12.2, NPY-Y1 PAM-ag 10.3 and NPY Y2 blocker 3.5.
For O=c1[nH]c(=S)[nH]c(O)c1/C=N/N1CCOCC1 the results were S1P4 antag -12.1, S1P4 agonist 2.1, NPY2 pot ag 3.1 and NPY-Y1 PAM-ag 5.9.
`CN1CCN(Cc2ccc(N)cc2)CC1` gave S1P4 antag -1.9, S1P4 agonist -1.2, NPY2 pot ag -5.8, NPY-Y1 antag 4.0 and NPY-Y1 PAM-ag -0.1.
O=C(CN1CC=C(c2ccccc2)CC1)NC(=O)NCc1ccccc1 was read as S1P4 antag -6.2, S1P4 agonist -0.1, NPY2 pot ag -16.9, NPY-Y1 antag 12.2 and NPY-Y1 PAM-ag -16.0.
For CC(=O)OC(C)(C)/C=C/C(=O)[C@](C)(O)[C@H]1[C@H](O)C[C@@]2(C)[C@@H]3CC=C4[C@H](C[C@H](O)C(=O)C4(C)C)[C@]3(C)C(=O)C[C@]12C the results were S1P4 antag 67.3*, S1P4 agonist -1.4, NPY2 pot ag 0.0, NPY-Y1 antag 108.1*, NPY-Y1 PAM-ag -48.3 and NPY Y2 blocker 8.5.
For Cc1ccsc1C(=O)C1CCCN(Cc2c(C)nn(C(C)C)c2C)C1 (centres undefined) the results were S1P4 antag -7.6, S1P4 agonist 0.1, NPY2 pot ag -4.7, NPY-Y1 antag -3.4 and NPY-Y1 PAM-ag 4.3.
Nc1nonc1C(=O)N/N=C/c1ccc([N+](=O)[O-])o1 was read as S1P4 antag -0.9, S1P4 agonist 1.6, NPY2 pot ag 2.2, NPY-Y1 antag -2.9 and NPY-Y1 PAM-ag 18.6.
Screening CCCCOc1nc2ccccc2c(=O)n1-c1ccccc1 returned S1P4 antag -8.8, S1P4 agonist 0.5, NPY2 pot ag -2.4, NPY-Y1 antag 5.8, NPY-Y1 PAM-ag -14.4, NPY Y2 blocker 17.1*, NPY1 antag ctr 5.0 and NPY-Y2 ant conf 18.1*.
For CC(C)n1c(O)c(C2c3cc(Cl)ccc3Oc3[nH]c(=O)n(C(C)C)c(=O)c32)c(=O)[nH]c1=O (centres undefined) the results were S1P4 antag 35.2*, S1P4 agonist 1.1, NPY2 pot ag -7.5 and NPY-Y1 PAM-ag 13.0.
For O=C(Nc1nc(-c2ccccc2)c(-c2ccccc2)s1)c1ccc(S(=O)(=O)N(CCCl)CCCl)cc1 the results were S1P4 antag -4.4, S1P4 agonist 0.9, NPY2 pot ag 12.4, NPY-Y1 antag 0.0, NPY-Y1 PAM-ag -0.2 and NPY Y2 blocker 0.5.
FC(F)=C(F)CCSc1ncn[nH]1 was read as S1P4 antag 3.0, S1P4 agonist -0.6, NPY2 pot ag 1.6, NPY-Y1 antag -4.4 and NPY-Y1 PAM-ag 8.9.
O=c1cc(CN2CC=C(c3ccccc3)CC2)c2c(ccc3ccccc32)o1 was read as S1P4 antag -7.6, S1P4 agonist -0.8, NPY2 pot ag 63.6*, NPY-Y1 antag -7.0, NPY-Y1 PAM-ag 69.7* and NPY Y2 blocker 5.4.
`N#CC(C#N)=NNc1ccc(-n2ccc(C(F)(F)F)n2)cc1` gave S1P4 antag 26.6, S1P4 agonist -0.4, NPY2 pot ag 68.5* and NPY-Y1 PAM-ag 55.4*.
Screening CCN1/C(=C\C=C\C2=[N+](CC)c3ccccc3C2(C)C)C(C)(C)c2ccccc21 returned S1P4 antag -18.7, S1P4 agonist 1.9, NPY2 pot ag -336.6, NPY-Y1 antag active, NPY-Y1 PAM-ag -434.4 and NPY Y2 blocker active.
Screening COc1nc2ccccc2c(=O)n1-c1ccc(C)cc1 returned S1P4 antag -22.0, S1P4 agonist 1.1, NPY2 pot ag 0.9, NPY-Y1 antag 0.0, NPY-Y1 PAM-ag -14.7 and NPY Y2 blocker 2.3.
OC(COCc1ccc(Cl)cc1)CN1CC=C(c2ccccc2)CC1 (centres undefined) was read as S1P4 antag -21.6, S1P4 agonist -0.3, NPY2 pot ag -9.3, NPY-Y1 antag 9.0, NPY-Y1 PAM-ag -19.0, NPY Y2 blocker 18.7*, NPY1 antag ctr 8.1 and NPY-Y2 ant conf 10.9.
For CC(=O)c1c(O)n(-c2cccc(Cl)c2)c(=O)[nH]c1=O (tested in a mixture with another compound) the results were S1P4 antag 10.4, S1P4 agonist -0.2, NPY2 pot ag -16.7 and NPY-Y1 PAM-ag -5.5.

Bioassay records (PubChem BioAssay)
